Assay results taken from ChEMBL document CHEMBL4371057, “Hydroxamic Acid Inhibitors Provide Cross-Species Inhibition of Plasmodium M1 and M17 Aminopeptidases” (J Med Chem, 2019).
Activity calls are given as the source filed them. No cut-off for these calls is given here.

Tests used:
[1] = Inhibition of Plasmodium vivax C-terminal His6-tagged M1 aminopeptidase (195 to 1097 residues) expressed in Escherichia coli BL21(DE3) preincubated for 20 mins followed by L-leucine-7-amido-4-methylcoumarin addition by Morrison equation analysis
Procedure, shortened: (§1)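 Recombinant enzymes (Ni-NTA then size exclusion) were preincubated 20 min with inhibitor in 100 mM Tris-HCl pH 8.0, with 2 mM CoCl2 for Pf-M17 and 1 mM for Pv-M17. Leu-AMC substrate: 20 μM (Pf-M1), 40 μM (Pv-M1), 10 μM (both M17). Read at 37 °C, 355/460 nm, to steady-state velocity. Ki from a Morrison tight-binding fit; biological triplicate from three protein preparations.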

[2] = Inhibition of Plasmodium falciparum C-terminal His6-tagged M17 aminopeptidase (85 to 605 residues) expressed in Escherichia coli BL21(DE3) preincubated for 20 mins followed by L-leucine-7-amido-4-methylcoumarin addition by Morrison equation analysis; procedure, shortened: as §1
[3] = Inhibition of Plasmodium vivax C-terminal His6-tagged M17 aminopeptidase (203 to 621 residues) expressed in Escherichia coli BL21(DE3) preincubated for 20 mins followed by L-leucine-7-amido-4-methylcoumarin addition by Morrison equation analysis; procedure, shortened: as §1
[4] = Selectivity ratio of Ki for Plasmodium falciparum C-terminal His6-tagged M1 aminopeptidase (195 to 1085 residues) expressed in Escherichia coli BL21(DE3) to Ki for Plasmodium vivax C-terminal His6-tagged M1 aminopeptidase (195 to 1097 residues) expressed in Escherichia coli BL21(DE3)
[5] = Inhibition of Plasmodium falciparum C-terminal His6-tagged M1 aminopeptidase (195 to 1085 residues) expressed in Escherichia coli BL21(DE3) preincubated for 20 mins followed by L-leucine-7-amido-4-methylcoumarin addition by Morrison equation analysis; procedure, shortened: as §1
[6] = Growth inhibition of HEK293 cells at 10 uM after 72 hrs by resazurin dye based assay relative to control; format: cell-based; conditions: human, read-out: GI
Procedure, shortened: (§2)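 HEK293 cells kept in DMEM with 10% FBS. Exposed to compounds for 72 h at 37 °C, 5% CO2, using the same dilution scheme as the parasite assay (top 40 μM). Medium then replaced with 44 μM resazurin, and fluorescence (530/595 nm) read after 5–6 h.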

[7] = test system: Plasmodium falciparum; assay: Antimalarial activity against Plasmodium falciparum Dd2 after 72 hrs by DAPI staining-based confocal imaging analysis; format: functional, organism-based; conditions: Plasmodium falciparum, Dd2, 72 h; read-out: IC50
Procedure, shortened: (§3)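 Exposed to a 16-point dose series (40 μM to 0.4 nM final, 0.4% DMSO) for 72 h at 37 °C in 90% N2/5% CO2/5% O2. DAPI-stained and imaged confocally. Two biological replicates, each with two technical repeats.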

[8] = test system: Plasmodium falciparum; assay: Antimalarial activity against Plasmodium falciparum 3D7 after 72 hrs by DAPI staining-based confocal imaging analysis; format: functional, organism-based; conditions: 3D7, 72 h; procedure, shortened: as §3
[9] = Cytotoxicity against HEK293 cells after 72 hrs by resazurin dye based assay; format: cell-based; conditions: human; procedure, shortened: as §2
[10] = Growth inhibition of HEK293 cells at 40 uM after 72 hrs by resazurin dye based assay relative to control; format: cell-based; conditions: human, read-out: GI; procedure, shortened: as §2
[11] = Selectivity index, ratio of CC50 for HEK293 cells to IC50 for Plasmodium falciparum 3D7; format: toxicity; conditions: human, read-out: Ratio CC50/IC50
[12] = test system: Plasmodium falciparum; conditions: 2 mM
[13] = test system: Plasmodium falciparum; assay: Reversible inhibition of Plasmodium falciparum C-terminal His6-tagged M17 aminopeptidase (85 to 605 residues) expressed in Escherichia coli BL21(DE3) assessed as enzyme activity recovery at 150 uM preincubated followed by compound washout for 5 hrs and subsequent L-leucine-7-amido-4-methylcoumarin substrate addition by fluorescence assay
Procedure, shortened: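 Pf-M17 (20 μM) was incubated overnight at 4 °C with 150 μM compound, 150 μM bestatin, 2 mM EDTA, or buffer (50 mM HEPES pH 8, 300 mM NaCl). It was then washed by repeated 10-fold concentration/dilution for up to 7 h, incubated 10 min in 1 mM MnCl2, 100 mM Tris pH 8.0, given 25 μM Leu-AMC (final), and fluorescence followed for 30 min.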

SMILES	Ki [1] [nM]	Ki [2] [nM]	Ki [3] [nM]	Ratio Ki [4]	Ki [5] [nM]	inhibition at 72 h, 10 µM [6] [%]	IC50 [7] [nM]	IC50 [8] [nM]	CC50 at 72 h [9] [nM]	inhibition at 72 h, 40 µM [10] [%]	selectivity ratio [11]	inhibition [12]	inhibition [13]
O=C(NO)[C@@H](NC(=O)[C@@H](F)C(F)(F)F)c1ccc(-c2cc(F)c(F)c(F)c2)cc1 (racemic)	211	2190	1240	10	1490								
C[C@H]1[C@@H](O)O[C@@H]2O[C@@]3(C)CC[C@H]4[C@H](C)CC[C@@H]1[C@@]24OO3 [ARTENIMOL]						31	0.4	0.5					
COc1ccc(C[C@H](N)C(=O)N[C@H]2[C@@H](O)[C@H](n3cnc4c(N(C)C)ncnc43)O[C@@H]2CO)cc1 [PUROMYCIN]						105	107	111	500	105	4.5		
O=C(O)CN(CCN(CC(=O)O)CC(=O)O)CC(=O)O												Active	
O=C(NC(C(=O)NO)c1ccc(-c2cc(F)c(F)c(F)c2)cc1)C1CC1 (stereo not given)	90.6	492	572	10	532								
CCC(=O)NC(C(=O)NO)c1ccc(-c2cc(F)c(F)c(F)c2)cc1 (stereo not given)	66.3	158	108	10	913								
O=C(CC1CCCC1)NC(C(=O)NO)c1ccc(-c2cc(F)c(F)c(F)c2)cc1 (stereo not given)	7.58	138	211	28.5	216	3.1	125	168		-1			
CC(C)C[C@H](NC(=O)[C@@H](O)[C@H](N)Cc1ccccc1)C(=O)O													Active
O=C(NC(C(=O)NO)c1ccc(-c2cc(F)c(F)c(F)c2)cc1)C1CCCC1 (stereo not given)	13.1	300	336	10	285								
CC(C)C(=O)NC(C(=O)NO)c1ccc(-c2cc(F)c(F)c(F)c2)cc1 (stereo not given)	38.9	426	325	10	417								
O=C(NC(C(=O)NO)c1ccc(-c2cc(F)c(F)c(F)c2)cc1)C1CCOCC1 (stereo not given)	159	290	494	10	431								
O=C(NC(C(=O)NO)c1ccc(-c2cc(F)c(F)c(F)c2)cc1)C1CCC1 (stereo not given)	29.8	185	371	10	236	6	120	126		48.2	≥ 158		
O=C(NC(C(=O)NO)c1ccc(-c2cc(F)c(F)c(F)c2)cc1)C1CCCCC1 (stereo not given)	37.6	195	178	10	818								
